According to ChEMBL document CHEMBL1629587, “Discovery of a small-molecule inhibitor of {beta}-1,6-glucan synthesis” (2009):
In brackets after ≈: the same amount, converted by molar mass. Activity calls are given as the source filed them. The rule behind the calls is not given here.

What was measured:
[1] = tested on: Saccharomyces cerevisiae; experiment: Induction of multibudding phenotype in Saccharomyces cerevisiae YPH500 after 18 hrs by microscopy; format: functional, organism-based
Outline: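 Exponential-phase cells suspended in RPMI 1640 with or without drug (2 μg/ml shown), shaken gently 18 h at 30°C, fixed in 3% glutaraldehyde in 0.1 M phosphate buffer, inspected by inverted light microscopy.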

[2] = tested on: Candida albicans; experiment: Inhibition of hyphal elongation of Candida albicans ATCC 24433 at 4 ug/ml after 6 hrs by microscopy; format: functional, organism-based
Outline: (§1)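 Hyphae induced in HFM-7 medium (Lee's medium also used) on type I collagen-coated wells, drug 0, 1, 4 or 16 μg/ml; static culture at 37°C, viewed by light microscopy after 6 h or 24 h.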

[3] = tested on: Candida albicans; experiment: Inhibition of hyphal elongation of Candida albicans ATCC 24433 at 16 ug/ml after 6 hrs by microscopy; format: functional, organism-based; outline: as §1
[4] = tested on: Saccharomyces cerevisiae; experiment: […] activity against Saccharomyces cerevisiae AY-10 transformed with empty vector pRS416 after 24 hrs by microdilution method; format: functional; details: AY-10, 24 h
[5] = tested on: Kluyveromyces marxianus; experiment: Antifungal activity against Candida kefyr ATCC 46764 after 24 hrs by microdilution method; format: functional; details: ATCC 46764, 24 h
Outline: (§2)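 CLSI broth microdilution run at 30°C instead of standard temperature; starting inoculum 1 × 10^3 to 3 × 10^3 cells/ml; DMSO under 1% final. Endpoints: MIC-0 = lowest concentration giving an optically clear well; MIC-2 = 50% drop versus drug-free control in absorbance at 570 nm with alamar blue redox indicator, used because treated cells clump.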

[6] = tested on: Candida albicans; experiment: Inhibition of hyphal elongation of Candida albicans ATCC 24433 at 4 ug/ml after 24 hrs by microscopy; format: functional, organism-based; outline: as §1
[7] = tested on: Saccharomyces cerevisiae; experiment: Inhibition of mannan synthesis in Saccharomyces cerevisiae AY-10 assessed as reduction in [14C]glucose incorporation at 0.078 to 1.25 ug/ml after 3 hrs; format: functional, organism-based
Outline: (§3)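 Exponential cells in RPMI 1640 at A595 about 0.6, pulse-labelled with [14C]glucose 2 μCi/ml plus drug at 30°C, sampled at 1 and 3 h. Cell wall fractionated: mannan from 3% NaOH extracts at 80°C by Fehling's reaction; residue digested with Zymolyase 100T (1 mg/ml), insoluble part = chitin; β-1,3-glucan = total glucan minus dialysed β-1,6-glucan. Scintillation counting; % change versus untreated.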

[8] = tested on: Nakaseomyces glabratus; experiment: Fungicidal activity against Candida glabrata IFO0622 after 24 hrs by microdilution method; format: functional; details: IFO0622, 24 h
Outline: (§4)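 Fungicidal concentration: after the MIC plate read, 4 μl from each well transferred into 200 μl MOPS-buffered RPMI, incubated 24 h at 30°C; MFC = lowest drug concentration with no visible growth.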

[9] = tested on: Saccharomyces cerevisiae; experiment: Fungicidal activity against Saccharomyces cerevisiae YPH500 after 24 hrs by microdilution method; format: functional; details: YPH500, 24 h; outline: as §4
[10] = tested on: Clavispora lusitaniae; experiment: Antifungal activity against Candida lusitaniae ATCC 200951 after 24 hrs by microdilution method; format: functional; details: ATCC 200951, 24 h; outline: as §2
[11] = tested on: Saccharomyces cerevisiae; experiment: Inhibition of chitin synthesis in Saccharomyces cerevisiae AY-10 assessed as reduction in [14C]glucose incorporation at 0.078 to 1.25 ug/ml after 1 hr; format: functional, organism-based; outline: as §3
[12] = tested on: Saccharomyces cerevisiae; experiment: Fungicidal activity against Saccharomyces cerevisiae AY-10-R15 mutant after 24 hrs by microdilution method; format: functional; details: AY-10-R15, 24 h
[13] = tested on: Aspergillus terreus; experiment: Antifungal activity against Aspergillus terreus ATCC 28301 after 24 hrs by microdilution method; format: functional; details: ATCC 28301, 24 h; outline: as §2
[14] = tested on: Saccharomyces cerevisiae; experiment: Inhibition of chitin synthesis in Saccharomyces cerevisiae AY-10 assessed as reduction in [14C]glucose incorporation at 0.078 to 1.25 ug/ml after 3 hrs; format: functional, organism-based; outline: as §3
[15] = tested on: Saccharomyces cerevisiae; experiment: Fungicidal activity against Saccharomyces cerevisiae AY-10-R11 mutant after 24 hrs by microdilution method; format: functional; details: AY-10-R11, 24 h
[16] = tested on: Cryptococcus neoformans; experiment: Antifungal activity against Cryptococcus neoformans ATCC 90112 after 24 hrs by microdilution method; format: functional; details: ATCC 90112, 24 h; outline: as §2
[17] = tested on: Pichia kudriavzevii; experiment: Antifungal activity against Candida krusei TIMM0269 after 24 hrs by microdilution method; format: functional; details: TIMM0269, 24 h; outline: as §2

CCc1c(C)c(C#N)c2nc3ccccc3n2c1NCCN(CC)CC
Activity [1]: Active | inhibition [2]: Active | inhibition [3]: Active | MIC [4]: 2 µg/mL (≈ 5.72 µM) | MIC [5]: 2 µg/mL (≈ 5.72 µM) | MIC50 [5]: 1 µg/mL (≈ 2.86 µM) | inhibition [6]: Active | inhibition [7]: inactive | MFC [8]: 32 µg/mL (≈ 91.6 µM) | MFC [9]: > 32 µg/mL | MIC [10]: 16 µg/mL (≈ 45.8 µM) | MIC50 [10]: 8 µg/mL (≈ 22.9 µM) | inhibition [11]: inactive | MIC [12]: > 64 µg/mL | MIC [13]: > 32 µg/mL | MIC50 [13]: > 32 µg/mL | inhibition [14]: inactive | MIC [15]: 8 µg/mL (≈ 22.9 µM) | MIC [16]: > 32 µg/mL | MIC50 [16]: > 32 µg/mL | MIC [17]: 16 µg/mL (≈ 45.8 µM) | MIC50 [17]: 8 µg/mL (≈ 22.9 µM)
